We go through 26 compounds from ChEMBL document CHEMBL1139517, “Mono- and bis-thiazolium salts have potent antimalarial activity” (J Med Chem, 2005).

SMILES strings stand for the structures. pIC50: −log10 of the molar value.

Series [1] has as its system Plasmodium falciparum. Description: In vitro inhibition of Plasmodium falciparum. The class given is functional, organism-based. The essentials:
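[³H]-hypoxanthine incorporation assay on the Nigerian strain of P. falciparum, run as described in earlier work. IC₅₀ is the concentration giving 50% inhibition of incorporation.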

In series [2] the test system is Mus musculus. Description: In vivo effective dose against Plasmodium vinckei in mice (Mus musculus) after intraperitoneal administration of the compound. The class given is functional. Conditions: ip. The essentials: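 Modified Peters 4-day suppressive test in female Swiss mice infected with P. vinckei petteri (279BY). Dosing was ip, once daily for 4 days. Controls received an equal volume of vehicle. Parasite growth was assessed on the day after the last treatment. ED₅₀ is the dose giving 50% growth inhibition relative to control.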

Series [3] is described as follows: Lethal dose against Plasmodium vinckei in mice (Mus musculus) after intraperitoneal administration. It counts as toxicity. Conditions: in vivo, ip.
Series [4] is described as follows: Ratio of LD50 to ED50 expressed as TI. Conditions: mouse. The class given is ADME. The essentials: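 Therapeutic index calculated as LD50/ED50. ED50 came from a modified 4-day suppressive test against P. vinckei petteri (279BY) in female Swiss mice, dosed ip once daily for 4 days. It is the dose giving 50% inhibition of parasite growth versus vehicle-treated controls, read the day after the last dose. LD50 came from tolerance after ip administration in mice.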

Regarding `CCOCCc1sc[n+](CCCCCCCCCCCC[n+]2csc(CCOCC)c2C)c1C`, the pIC50 – broadly, the negative decadic logarithm of the IC50, by convention in mol/L – in series [1] was 8.80.
Same read-out and setting: the value for `CCOC(=O)Cc1c(CCCCCCCCCCCCc2sc[n+](C)c2CC(=O)OCC)sc[n+]1C` was 7.66.
Regarding `Cc1csc[n+]1CCCCCCCCCCCC[n+]1cscc1C.[I-].[I-]`, in series [2], the ED50 (in general, the dose that gives a 50% effect, or the effect in half of the subjects) was 2.6 mg/kg. Besides, the pIC50 in series [1] was 8.52.
`c1ccc2c(c1)sc[n+]2CCCCCCCCCCCC[n+]1csc2ccccc21` gave a pIC50 in series [1] of 5.64.
The same measure, in the same setting: the value for `COCCc1sc[n+](CCCCc2ccc(CCCC[n+]3csc(CCOC)c3C)cc2)c1C` was 8.30.
On to `COCCc1sc[n+](CCCCCCCCCCCC[n+]2csc(CCOC)c2C)c1C.[I-].[I-]`, for which, in series [3], the LD50 (as a rule, the dose expected to kill half of the subjects tested) was found to be 1.2 mg/kg. Also, in series [2], the ED50 was 0.14 mg/kg. Moreover, in series [1], the negative-log IC50 (pIC50) is 9.19. Further, the TI in series [4] amounted to 5%.
The compound `CC(=O)OCCc1sc[n+](CCCCCCCCCCCC[n+]2csc(CCOC(C)=O)c2C)c1C.[I-].[I-]` returned an ED50 in series [2] of 0.7 mg/kg. Further, the pIC50 in series [1] is 8.51.
In series [1], `COCCc1sc[n+](CCCCCCCC[n+]2csc(CCOC)c2C)c1C` had a pIC50 of 7.06.
`Cc1c(CCO)sc[n+]1CCCCCCCCCCCC[n+]1csc(CCO)c1C.[I-].[I-]`: the LD50 in series [3] amounted to 1.2 mg/kg. The compound further returned an ED50 in series [2] of 0.2 mg/kg. In series [1], this compound gave a pIC50 of 8.65. The TI in series [4] is given as 5%.
In series [2], `CCc1sc[n+](CCCCCCCCCCCC[n+]2csc(CC)c2C)c1C.[I-].[I-]` had an ED50 of 0.4 mg/kg. Moreover, the pIC50 in series [1] was 8.80.
For the compound `Cc1c(CCO)sc[n+]1CCCCCCCCCC[n+]1csc(CCO)c1C`, the pIC50 in series [1] was 7.47.
Take `CCCCCCCCCCCC[n+]1csc(CCOC)c1C`: in series [1], the pIC50 is 7.12.
Still for that read-out and setting: the value for `Cc1c(CCOC(C)C)sc[n+]1CCCCCCCCCCCC[n+]1csc(CCOC(C)C)c1C` was 8.32.
In series [1], `CCOC(=O)Cc1c(CCCCCCCCCCCCc2sc[n+](Cc3ccccc3)c2CC(=O)OCC)sc[n+]1Cc1ccccc1` had a pIC50 of 6.60.
For `COCCc1sc[n+](CCCCCCCCCCCCCCCC[n+]2csc(CCOC)c2C)c1C`, in series [1], the pIC50 was 8.96.
In series [2], `C[N+]1(CCCCCCCCCCCCCCCC[N+]2(C)CCCC2)CCCC1.[Br-].[Br-]` gave an ED50 of 0.22 mg/kg. In series [1], this compound had a pIC50 of 9.19.
For `Cc1c(CCOCCCCCCOCCc2sc[n+](C)c2C)sc[n+]1C`, the pIC50 in series [1] was 6.56.
In turn, `COC(=O)CCC(=O)OCCc1sc[n+](CCCCCCCCCCCC[n+]2csc(CCOC(=O)CCC(=O)OC)c2C)c1C.[I-].[I-]` had an ED50 in series [2] of 3.1 mg/kg. The same compound showed a pIC50 in series [1] of 8.30.
`Cc1c(CCCl)sc[n+]1CCCCCCCCCCCC[n+]1csc(CCCl)c1C` gave a pIC50 in series [1] of 8.00.
As for `Cc1sc[n+](CCCCCCCCCCCC[n+]2csc(C)c2C)c1C.[I-].[I-]`, it took a dose of 1 mg/kg to reach the 50% effect level in series [2] (ED50). Moreover, the pIC50 in series [1] was 8.82.
In the case of `COCCc1sc[n+](CCCCCCCCCC[n+]2csc(CCOC)c2C)c1C`, the pIC50 in series [1] was 8.05.
Still for that read-out and setting: the value for `c1ccc(-c2csc[n+]2CCCCCCCCCCCC[n+]2cscc2-c2ccccc2)cc1` was 5.74.
On the same count and under the same terms, the value for `Cc1c(CCO)sc[n+]1CCCCCCCC[n+]1csc(CCO)c1C` was 6.44; that for `Cc1c(CCOCCCCCCOCCc2sc[n+](Cc3ccccc3)c2C)sc[n+]1Cc1ccccc1` was 7.44; that for `CCCCCCCCCCCC[n+]1csc(CCO)c1C` was 7.15.
`CCN(CC)CCCC(C)Nc1ccnc2cc(Cl)ccc12` (stereo not drawn) [CHLOROQUINE]: the ED50 in series [2] was found to be 1.1 mg/kg.
